Test results reported in ChEMBL document CHEMBL4346672, “Antimicrobial and KPC/AmpC inhibitory activity of functionalized benzosiloxaboroles” (Eur J Med Chem, 2019).
In brackets after ≈: the same amount, converted by molar mass. Activity calls are given as the source filed them. The calls are words filed in the database; no cut-off is given here.

Columns and labels:
Staphylococcus aureus [1] = test: Antibacterial activity against Staphylococcus aureus ATCC 6538P assessed as diameter of zone inhibition measured after 18 hrs by CLSI disc diffusion method; format: functional
Summary of the method: (§1)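 Disc diffusion on Mueller-Hinton II agar. Compounds dissolved in DMSO. Strains stored at -80 °C and subcultured twice on tryptic soy agar before testing. Inhibition zones read after 35 °C, 18 h.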

Pseudomonas aeruginosa [2] = test: Antibacterial activity against Pseudomonas aeruginosa ATCC 27853 measured after 18 hrs by CLSI broth dilution method; format: functional; details: ATCC 27853, 18 h
Summary of the method: (§2)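 Broth MIC in Mueller-Hinton II broth following CLSI, compounds dissolved in DMSO. Strains subcultured twice on tryptic soy agar before testing. Growth read after 35 °C, 18 h.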

[3] = Dissociation constant, pKa1 of compound in 0.1 M NaOH by potentiometric analysis; format: physicochemical
[4] = test system: Meyerozyma guilliermondii; test: Antifungal activity against Candida guilliermondii IBA 155 assessed as decrease in fungal cell growth at 0.78 to 12.5 mg/L incubated for 24 hrs by CLSI broth dilution method; format: functional; details: IBA 155, 24 h
Summary of the method: (§3)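 Yeast broth dilution in RPMI 1640 with 2% glucose, compounds in DMSO. Yeasts pre-grown on Sabouraud dextrose agar. Growth read after 35 °C, 24 h.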

Pichia kudriavzevii [5] = test: Antifungal activity against Candida krusei ATCC 6258 assessed as decrease in fungal cell growth at 0.78 to 12.5 mg/L incubated for 24 hrs by CLSI broth dilution method; format: functional; details: ATCC 6258, 24 h; summary of the method: as §3
Saccharomyces cerevisiae = test: Antifungal activity against Saccharomyces cerevisiae ATCC 9763 assessed as decrease in fungal cell growth at 0.78 to 12.5 mg/L incubated for 24 hrs by CLSI broth dilution method; format: functional; details: ATCC 9763, 24 h
Summary of the method: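 Yeast strain subcultured on Sabouraud dextrose agar for 24–48 h at 30 °C before testing. Compounds dissolved in DMSO.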

Candida albicans = test: Antifungal activity against Candida albicans ATCC 90028 assessed as diameter of zone inhibition incubated for 24 hrs by CLSI disc diffusion method; format: functional
Summary of the method: (§4)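 Yeast disc diffusion on Mueller-Hinton agar supplemented with 2% glucose and 0.5 mg/L methylene blue. Compounds in DMSO. Yeasts subcultured on Sabouraud dextrose agar before testing. Zones read after 35 °C, 24 h.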

Candida parapsilosis = test: Antifungal activity against Candida parapsilosis ATCC 22019 assessed as diameter of zone inhibition incubated for 24 hrs by CLSI disc diffusion method; format: functional; summary of the method: as §4
Candida tropicalis = test: Antifungal activity against Candida tropicalis IBA 171 assessed as diameter of zone inhibition incubated for 24 hrs by CLSI disc diffusion method; format: functional; summary of the method: as §4
[6] = test system: Meyerozyma guilliermondii; test: Antifungal activity against Candida guilliermondii IBA 155 assessed as diameter of zone inhibition incubated for 24 hrs by CLSI disc diffusion method; format: functional; summary of the method: as §4
Pichia kudriavzevii [7] = test: Antifungal activity against Candida krusei ATCC 6258 assessed as diameter of zone inhibition incubated for 24 hrs by CLSI disc diffusion method; format: functional; summary of the method: as §4
Staphylococcus aureus [8] = test: Antibacterial activity against Staphylococcus aureus ATCC 6538P measured after 18 hrs by CLSI broth dilution method; format: functional; summary of the method: as §2
[9] = test system: Staphylococcus epidermidis; test: Antibacterial activity against Staphylococcus epidermidis ATCC 12228 measured after 18 hrs by CLSI broth dilution method; format: functional; details: ATCC 12228, 18 h; summary of the method: as §2
Enterococcus faecalis = test: Antibacterial activity against Enterococcus faecalis ATCC 29212 measured after 18 hrs by CLSI broth dilution method; format: functional; details: ATCC 29212, 18 h; summary of the method: as §2
[10] = test system: Staphylococcus epidermidis; test: Antibacterial activity against Staphylococcus epidermidis ATCC 12228 assessed as diameter of zone inhibition measured after 18 hrs by CLSI disc diffusion method; format: functional; summary of the method: as §1
Enterococcus faecium = test: Antibacterial activity against Enterococcus faecium ATCC 6057 assessed as diameter of zone inhibition measured after 18 hrs by CLSI disc diffusion method; format: functional; summary of the method: as §1
Bacillus subtilis = test: Antibacterial activity against Bacillus subtilis ATCC 6633 assessed as diameter of zone inhibition measured after 18 hrs by CLSI disc diffusion method; format: functional; summary of the method: as §1
Escherichia coli [11] = test: Antibacterial activity against Escherichia coli ATCC 25922 measured after 18 hrs by CLSI broth dilution method; format: functional; details: ATCC 25922, 18 h; summary of the method: as §2
Klebsiella pneumoniae [12] = test: Antibacterial activity against Klebsiella pneumoniae ATCC 13883 measured after 18 hrs by CLSI broth dilution method; format: functional; details: ATCC 13883, 18 h; summary of the method: as §2
Proteus mirabilis [13] = test: Antibacterial activity against Proteus mirabilis ATCC 12453 measured after 18 hrs by CLSI broth dilution method; format: functional; details: ATCC 12453, 18 h; summary of the method: as §2
Acinetobacter baumannii [14] = test: Antibacterial activity against Acinetobacter baumannii ATCC 19606 measured after 18 hrs by CLSI broth dilution method; format: functional; details: ATCC 19606, 18 h; summary of the method: as §2
Escherichia coli [15] = test: Antibacterial activity against Escherichia coli ATCC 25922 assessed as diameter of zone inhibition measured after 18 hrs by CLSI disc diffusion method; format: functional; summary of the method: as §1
Enterobacter cloacae [16] = test: Antibacterial activity against Enterobacter cloacae DSM 6234 assessed as diameter of zone inhibition measured after 18 hrs by CLSI disc diffusion method; format: functional; summary of the method: as §1
Pseudomonas aeruginosa [17] = test: Antibacterial activity against Pseudomonas aeruginosa ATCC 27853 assessed as diameter of zone inhibition measured after 18 hrs by CLSI disc diffusion method; format: functional, organism-based; summary of the method: as §1
Acinetobacter baumannii [18] = test: Antibacterial activity against Acinetobacter baumannii ATCC 19606 assessed as diameter of zone inhibition measured after 18 hrs by CLSI disc diffusion method; format: functional; summary of the method: as §1
Burkholderia cepacia = test: Antibacterial activity against Burkholderia cepacia ATCC 25416 assessed as diameter of zone inhibition measured after 18 hrs by CLSI disc diffusion method; format: functional; summary of the method: as §1
[19] = test system: Bordetella bronchiseptica; test: Antibacterial activity against Bordetella bronchiseptica ATCC 4617 assessed as diameter of zone inhibition measured after 18 hrs by CLSI disc diffusion method; format: functional; summary of the method: as §1
Escherichia coli [20] = test: Antibacterial activity against Escherichia coli ATCC 25922 assessed as fold reduction of MIC in presence of efflux pump inhibitor PAbetaN incubated for 18 hrs by CLSI broth microdilution method; format: functional
Summary of the method: (§5)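 MICs determined with and without PAβN at 50 mg/L in Mueller-Hinton broth containing 1 mM MgSO₄. 2-fold serial dilutions per CLSI. Fold change taken from the paired MICs after 35 °C, 18 h.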

Klebsiella pneumoniae [21] = test: Antibacterial activity against Klebsiella pneumoniae ATCC 13883 assessed as fold reduction of MIC in presence of efflux pump inhibitor PAbetaN incubated for 18 hrs by broth microdilution method; format: functional; summary of the method: as §5
Proteus mirabilis [22] = test: Antibacterial activity against Proteus mirabilis ATCC 12453 assessed as fold reduction of MIC in presence of efflux pump inhibitor PAbetaN incubated for 18 hrs by broth microdilution method; format: functional; summary of the method: as §5
Enterobacter cloacae [23] = test: Antibacterial activity against Enterobacter cloacae DSM 6234 assessed as fold reduction of MIC in presence of efflux pump inhibitor PAbetaN incubated for 18 hrs by broth microdilution method; format: functional; summary of the method: as §5
Serratia marcescens [24] = test: Antibacterial activity against Serratia marcescens ATCC 13880 assessed as fold reduction of MIC in presence of efflux pump inhibitor PAbetaN incubated for 18 hrs by broth microdilution method; format: functional; summary of the method: as §5
Acinetobacter baumannii [25] = test: Antibacterial activity against Acinetobacter baumannii ATCC 19606 assessed as fold reduction of MIC in presence of efflux pump inhibitor PAbetaN incubated for 18 hrs by broth microdilution method; format: functional; summary of the method: as §5
Serratia marcescens [26] = details: ATCC 13880

Row | MIC (Pseudomonas aeruginosa [2]) [µg/mL] | pKa [3] | MIC [4] [µg/mL] | MIC (Pichia kudriavzevii [5]) [µg/mL] | MIC (Saccharomyces cerevisiae) [µg/mL] | MIC (Staphylococcus aureus [8]) [µg/mL] | MIC [9] [µg/mL] | MIC (Enterococcus faecalis) [µg/mL] | MIC (Escherichia coli [11]) [µg/mL] | MIC (Klebsiella pneumoniae [12]) [µg/mL] | MIC (Proteus mirabilis [13]) [µg/mL] | SMILES | diameter of the inhibition zone (DIZ) (Staphylococcus aureus [1]) [mm] | diameter of the inhibition zone (DIZ) (Candida albicans) | diameter of the inhibition zone (DIZ) (Candida parapsilosis) | diameter of the inhibition zone (DIZ) (Candida tropicalis) | diameter of the inhibition zone (DIZ) [6] | diameter of the inhibition zone (DIZ) (Pichia kudriavzevii [7]) | diameter of the inhibition zone (DIZ) [10] [mm] | diameter of the inhibition zone (DIZ) (Enterococcus faecium) | diameter of the inhibition zone (DIZ) (Bacillus subtilis) [mm] | also measured
1 | > 400 | 6.6 | 200 (≈ 813 µM) | 200 (≈ 813 µM) | 200 (≈ 813 µM) | 50 (≈ 203 µM) | 25 (≈ 102 µM) | 50 (≈ 203 µM) | > 400 | > 400 | > 400 | C[Si]1(C)OB(O)c2ccc(C(F)(F)F)cc21 | 20 | 14 mm | 12 mm | 13 mm | 16 mm | 13 mm | 20 | 14 mm | 47 | MIC (Acinetobacter baumannii [14]): 400 µg/mL (≈ 1630 µM); diameter of the inhibition zone (DIZ) (Escherichia coli [15]): inactive; diameter of the inhibition zone (DIZ) (Enterobacter cloacae [16]): inactive; diameter of the inhibition zone (DIZ) (Pseudomonas aeruginosa [17]): inactive; diameter of the inhibition zone (DIZ) (Acinetobacter baumannii [18]): 13 mm; diameter of the inhibition zone (DIZ) (Burkholderia cepacia): inactive; diameter of the inhibition zone (DIZ) [19]: inactive; fold change (FC) (Escherichia coli [20]): 16; fold change (FC) (Klebsiella pneumoniae [21]): 16; fold change (FC) (Proteus mirabilis [22]): 2; fold change (FC) (Enterobacter cloacae [23]): 16; fold change (FC) (Serratia marcescens [24]): 2; fold change (FC) (Acinetobacter baumannii [25]): 16; DIZ (Serratia marcescens [26]): inactive
2 | > 400 | 5.8 | > 400 | 400 (≈ 1640 µM) | 400 (≈ 1640 µM) | 200 (≈ 819 µM) | 200 (≈ 819 µM) | > 400 | > 400 | > 400 | > 400 | C[Si]1(C)OB(O)c2cc(F)c(CO)c(F)c21 | 17 | inactive | inactive | inactive | inactive | inactive | 19 | inactive | 11 | MIC (Acinetobacter baumannii [14]): 400 µg/mL (≈ 1640 µM); diameter of the inhibition zone (DIZ) (Escherichia coli [15]): inactive; diameter of the inhibition zone (DIZ) (Enterobacter cloacae [16]): inactive; diameter of the inhibition zone (DIZ) (Pseudomonas aeruginosa [17]): inactive; diameter of the inhibition zone (DIZ) (Acinetobacter baumannii [18]): inactive; diameter of the inhibition zone (DIZ) (Burkholderia cepacia): inactive; diameter of the inhibition zone (DIZ) [19]: inactive; fold change (FC) (Escherichia coli [20]): 4; fold change (FC) (Klebsiella pneumoniae [21]): 2; fold change (FC) (Proteus mirabilis [22]): 4; fold change (FC) (Enterobacter cloacae [23]): 8; fold change (FC) (Serratia marcescens [24]): 4; fold change (FC) (Acinetobacter baumannii [25]): 2; DIZ (Serratia marcescens [26]): inactive
3 | > 400 | 7.2 | 12.5 (≈ 63.8 µM) | 50 (≈ 255 µM) | 6.25 (≈ 31.9 µM) | 50 (≈ 255 µM) | 25 (≈ 128 µM) | 200 (≈ 1020 µM) | 400 (≈ 2040 µM) | > 400 | 200 (≈ 1020 µM) | C[Si]1(C)OB(O)c2cccc(F)c21 | 25 | 24 mm | 20 mm | 14 mm | 30 mm | 18 mm | 39 | 12 mm | 28 | MIC (Acinetobacter baumannii [14]): 200 µg/mL (≈ 1020 µM); diameter of the inhibition zone (DIZ) (Escherichia coli [15]): 17 mm; diameter of the inhibition zone (DIZ) (Enterobacter cloacae [16]): inactive; diameter of the inhibition zone (DIZ) (Pseudomonas aeruginosa [17]): inactive; diameter of the inhibition zone (DIZ) (Acinetobacter baumannii [18]): 11 mm; diameter of the inhibition zone (DIZ) (Burkholderia cepacia): inactive; diameter of the inhibition zone (DIZ) [19]: inactive; fold change (FC) (Escherichia coli [20]): 32; fold change (FC) (Klebsiella pneumoniae [21]): 16; fold change (FC) (Proteus mirabilis [22]): 2; fold change (FC) (Enterobacter cloacae [23]): 32; fold change (FC) (Serratia marcescens [24]): 4; fold change (FC) (Acinetobacter baumannii [25]): 4; DIZ (Serratia marcescens [26]): inactive
